Assay outcomes (PubChem BioAssay)
L major viab – Leishmania major promastigote growth inhibition, primary screen | inhibition, % at 10 µM | AID 1063, 2008 | 200,000 compounds, 9% hits | Leishmania major promastigotes, resazurin fluorescence viability; in the data active = inhibition above about 50%;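 note: promastigotes grown with compound for 44 hours at 28 °C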
T cruzi inh – inhibitors of intracellular T. cruzi growth, primary screen, luminescence, NIH3T3 host cells. T. cruzi beta-gal in NIH3T3, 90 h. inhibition, % (test concentration not listed). 300,000 compounds, 1.4% hits. AID 1885, 2009;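 active = mean inhibition across valid replicates above about 55%, limit read from the data; inconclusive = mean below that limit but half or more replicates reach it; inactive = mean below it, under half of replicates reach it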;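 note: signal also drops with host cell toxicity which is not excluded here; 0% = plate median of DMSO wells and 100% = zero luminescence signal; higher percent means less beta-gal luminescence so fewer parasites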
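Assay system: NIH/3T3 fibroblasts plus reporter T. cruzi. Amount: NIH/3T3 cells, 5,000 per well. Buffer or medium: DMEM, 2% fetal bovine serum. Doses: compound pinned at 50 nL/well, DMSO. Schedule: ≥90 h infection period, 3 h prior cell attachment. Signal: luminescent β-galactosidase signal after 60 min lysis. Read-out: parasite load inhibition, %.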
NALP1 yeast inh – NALP1 inflammasome inhibitors in reconstituted yeast, colorimetric, S. cerevisiae, triplicate retest | inhibition, % at 10 µM | 280,000 compounds, 0.61% hits | S. cerevisiae NALP1/ASC/caspase-1 growth, X-gal OD620, 72 h; in the data active = inhibition mostly above about 24%, no sharp cut-off; inactive = mostly below about 32%
PolyA inhibitor – polyadenylation inhibitors in yeast reporter cells, primary screen, luminescence, S. cerevisiae; S. cerevisiae SKY197-pL101 polyadenylation reporter, beta-gal luminescence; efflux-impaired pdr1/pdr3 knockout yeast; score 100 = 6 SD above DMSO; activity score, % at 12 µM; 300,000 compounds, 0.02% hits;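 active = lowest replicate activity score at least 50, where 100 means six control SD above control mean; inconclusive = lowest score under 50 but half or more replicates reach 50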;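 note: yeast exposed to compound for 9 h at 30 °C; higher score means more reporter readthrough which indicates perturbed polyadenylation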
Calb FLC – C. albicans growth inhibition with fluconazole, primary screen, CaCi-2 strain, Alamar Blue fluorescence. C. albicans CaCi-2 + fluconazole, 48 h. growth inhibition, % (concentration not given with the values). 300,000 compounds, 0.57% hits. AID 1979, 2009;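 active = growth inhibition above about 58% in most replicates, limit read from the data, passing the limit was not always enough; inconclusive = exactly half the replicates above a set limit; inactive = most replicates below a set limit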;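 note: all wells also contain fluconazole at 8 µg/ml as a sub-toxic cotreatment; 0% = median of DMSO wells and 100% = median of geldanamycin control wells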
NALP3 yeast inh – NALP3 inflammasome inhibitors in reconstituted yeast, primary screen, luminescence, uHTS. 330,000 compounds, 0.39% hits. inhibition, % at 10 µM. Yeast reconstituted NLRP3/ASC/caspase-1, beta-gal luminescence, 24 h. AID 2825, 2010;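 active = inhibition of 50% or more; inactive = inhibition below 50%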;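 note: plate controls were induced DMSO wells for no effect and uninduced yeast grown without galactose for full effect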
Starred values were filed as active, the others as inactive; ? = inconclusive; / = no result given; ! = a repeat was not active. Shown is part of a subset that was picked to be rich in hits.

SMILES	L major viab	T cruzi inh	NALP1 yeast inh	PolyA inhibitor	Calb FLC	NALP3 yeast inh
O=C(Cn1c(=O)sc2ccccc21)Nc1ccc(S(=O)(=O)N2CCCC2)cc1	80*	0	32	23	-1	4
O=C(COC(=O)/C=C/c1ccc(Cl)cc1)Nc1ccc2c(c1)OCCO2	51*	3	7	12	9	10
CSc1nccc(-c2nn(-c3ccc(C)cc3)ccc2=O)n1	100*	-36	3	3	1	10
CCCNC(=O)OC[C@H]1O[C@H](CCO/N=C/c2ccc(C(=O)N3[C@H](c4ccc(C)cc4)[C@@H](C)CC[C@H]3C(=O)OC)cc2)C=C[C@@H]1Oc1ccc(OC)cc1	0	54	30	8	-8	-5
CCOc1cc(C2C(C#N)=C(N)OC(C)=C2C(C)=O)c(Br)c(Br)c1OC(C)C (configuration not stated)	64*	10	-16	-11	5	21
CNc1ccc(C(O)(C(F)(F)F)C(F)(F)F)cc1C(O)(C(F)(F)F)C(F)(F)F	98*	7	-3	-6	-6	-42
O=C(CN(c1ccccc1)S(=O)(=O)c1ccccc1)NCCSCc1ccco1	68*	14	9	-2	-1	7
CCc1ccccc1NC(=S)NC1CC2CCC(C1)N2Cc1ccc(F)cc1 (configuration not stated)	95*	3	12	1	?	21
O=C(NCc1cccc(Cl)c1)c1cccnc1	-1	4	22	11	21	5
CC(NC(=O)COc1ccccc1F)C1CC2CCC1C2 (configuration not stated)	0	3	-1	-5	8	11
O=[N+]([O-])c1ccc(Sc2nc3ccccc3o2)c([N+](=O)[O-])c1	19	55*	21	-93	93*	42
CC(C)Sc1cc(N2CCOCC2)nc(-c2ccc(Cl)cc2)n1	-3	30	5	4	-2	20
O=C(COC(=O)c1ccccn1)Nc1nc(-c2cccc([N+](=O)[O-])c2)cs1	/	5	/	-7	6	9
O=C(Cc1cccs1)Nc1nc(-c2ccc(F)cc2F)cs1	98*	-1	60	-6	-48	37
CCC(C)c1ccc(NC(=S)NCc2cccs2)cc1 (configuration not stated)	67*	33	16	2	-37	22
CCCCC12CN3CC(C)(CN(C1)C3c1ccc([N+](=O)[O-])o1)C2=O (configuration not stated)	/	17	16	13	-2	20
Cc1ccc(NC(=O)c2c3c(nc4ccccc24)CCC3)cc1S(=O)(=O)N(C)C	3	-4	1	-2	-5	20
COc1ccc(S(=O)(=O)N2CCCCCC2)cc1NC(=O)c1c2c(nc3ccccc13)CCN(Cc1ccccc1)C2	54*	53	26	0	36	19
COc1cccc(NC(=O)CN(C)C(=O)c2ccc(-c3cccc(C(F)(F)F)c3)o2)c1	/	0	/	-17	-14	23
CC1(C)CC(NC(=O)C2CCN(S(=O)(=O)c3cccc(C(F)(F)F)c3)CC2)CC(C)(C)N1	/	/	/	/	/	13
O=C(NCCc1cccc(C(F)(F)F)c1)C1CCC(=O)N(Cc2ccc(Cl)cc2)C1 (configuration not stated)	/	6	-6	-1	1	23
CC(=O)N(C)c1ccc(NC(=O)Nc2ccc(C)cc2)cc1	2	-1	2	4	-5	16
CC(C)CC(=O)NC(=S)Nc1ccc(S(=O)(=O)Nc2nccs2)cc1	55*	-1	29	3	5	12
COCCNC(=O)CSc1ncnc2sccc12	2	2	38*	?	-6	-2
O=C(NCC(=O)N1CCN(c2ccccc2O)CC1)c1ccc2c(c1)OCO2	/	-13	4	?	3	21
Cc1cc(NC(=O)CSCc2nc(-c3cccc(F)c3)oc2C)no1	6	-6	40*	9	7	18
COc1cccc(/C=C/c2n[nH]c(=O)c(C#N)c2C)c1	/	-10	5	-6	6	4
